Reference: ChEMBL document CHEMBL1123672, “Structure-activity relationships of sparsomycin and its analogues. Inhibition of peptide bond formation in cell-free systems and of L1210 and bacterial cell growth” (J Med Chem, 1987)
pEC50, pIC50: −log10 of the molar value.

What was measured:
[1] = Ability to inhibit the bacterial growth of Escherichia coli (MRE600) by 50% was determined.; type: functional; set-up: reference not given here
Escherichia coli [2] = test: Ability to inhibit the peptide bond formation by puromycin reaction in Escherichia coli was determined; type: functional; conditions: read-out: ED50 (the source's name)
Escherichia coli [3] = test: Ability to inhibit the phenylalanine synthesis in Escherichia coli was determined; type: functional; conditions: read-out: ED50 (the source's name)
In short: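 Poly(U)-directed [³H]Phe polymerization with E. coli MRE600 ribosomes ([…]) and S-100. The reaction was started with 30 μM [³H]Phe and run 30 min at 37 °C. TCA-insoluble counts were taken on glass-fiber filters. Averages of three experiments.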

Escherichia coli [4] = test: Ability to inhibit the peptide bond formation by fragment reaction in Escherichia coli was determined; type: functional; conditions: read-out: ED50 (the source's name)
In short: (§1)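 Fragment reaction: ribosomes (1 mg/mL, from E. coli MRE600 or S. cerevisiae Y166) in 150 μL of 33 mM Tris-HCl pH 7.4, 270 mM KCl, 13 mM Mg acetate, with 2 mM puromycin, 1 pmol N-acetyl-[³H]Leu-ACCAC(U) donor (ribonuclease T1 fragment of N-acetyl-[³H]Leu-tRNA), 33% methanol and test drug; no mRNA or small subunit. Values are averages of three experiments.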

L1210 = test: Ability to inhibit the colony formation of leukemia L1210 cells in agar medium (0.3%) was determined; type: functional; conditions: Mus musculus, read-out: ID50 (the source's name)
[5] = test system: Saccharolobus solfataricus; test: Ability to inhibit the phenylalanine synthesis in Sulfolobus solfataricus was determined; type: functional; conditions: read-out: ED50 (the source's name)
Saccharomyces cerevisiae [6] = test: Ability to inhibit the peptide bond formation by fragment reaction in Saccharomyces cerevisiae was determined; type: functional; conditions: read-out: ED50 (the source's name); in short: as §1
Saccharomyces cerevisiae [7] = test: Ability to inhibit the phenylalanine synthesis in Saccharomyces cerevisiae was determined; type: functional; conditions: read-out: ED50 (the source's name)
In short: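 Yeast (S. cerevisiae Y166) ribosomes and S-100 in the same poly(U)/[³H]Phe mix as the E. coli assay, with 20 mM creatine phosphate and 50 μg/mL creatine phosphokinase as the energy system. Incubation was 30 min at 30 °C. Cold 10% TCA precipitate was filter-counted. Averages of three experiments.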

[8] = (§2) Effect of 2-propanol on inhibition of the fragment reaction in the presence of 10 uM of compound was determined
In short: (§3)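 Solvent comparison: the fragment reaction (ribosomes with puromycin acceptor and N-acetyl-[³H]Leu-ACCAC(U) donor, in Tris-HCl pH 7.4/KCl/Mg acetate buffer) was run with methanol, ethanol, 2-propanol or butanol as the required organic solvent. Read-out is percent inhibition at the fixed drug level given in each line; series A and B are separate experiments.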

[9] = (§4) Effect of butanol on inhibition of the fragment reaction in the presence of 10 uM of compound was determined; in short: as §3
[10] = (§5) Effect of ethanol on inhibition of the fragment reaction in the presence of 10 uM of compound was determined; in short: as §3
[11] = (§6) Effect of methanol on inhibition of the fragment reaction in the presence of 10 uM of compound was determined; in short: as §3
[12] = Effect of 2-propanol on inhibition of the fragment reaction in the presence of 10 uM of compound was determined from Expt-A; in short: as §3
[13] = Effect of 2-propanol on inhibition of the fragment reaction in the presence of 20 uM of compound was determined from Expt-B; in short: as §3
[14] = Effect of butanol on inhibition of the fragment reaction in the presence of 10 uM of compound was determined from Expt-A; in short: as §3
[15] = Effect of ethanol on inhibition of the fragment reaction in the presence of 10 uM of compound was determined from Expt-A; in short: as §3
[16] = Effect of ethanol on inhibition of the fragment reaction in the presence of 20 uM of compound was determined from Expt-B; in short: as §3
[17] = Effect of methanol on inhibition of the fragment reaction in the presence of 10 uM of compound was determined from Expt-A; in short: as §3
[18] = Effect of methanol on inhibition of the fragment reaction in the presence of 20 uM of compound was determined from Expt-B; in short: as §3
[19] = as §4; type: functional; conditions: in the assay text read “100 uM” for “10 uM”; in short: as §3
[20] = as §2; type: functional; conditions: in the assay text read “100 uM” for “10 uM”; in short: as §3
[21] = as §5; type: functional; conditions: in the assay text read “100 uM” for “10 uM”; in short: as §3
[22] = as §6; type: functional; conditions: in the assay text read “100 uM” for “10 uM”; in short: as §3
[23] = Ability to inhibit the growth of Escherichia coli (MRE600) by 50% was determined. Activity represent the ratio of ED50 of sparsomycin to the ED50 of the compound; type: functional
In short: (§7)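 Liquid culture: E. coli MRE600 was grown in LB plus 0.2% glucose to A560 0.1, then 1-mL aliquots were incubated with drug 4 h at 37 °C. Growth was stopped with 0.1% sodium azide and A550 read; drug-free medium counts as 100%. ED50 (μM) is the dose giving 50% growth; the value reported is sparsomycin ED50/analogue ED50.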

[24] = Effect of ethanol on inhibition of the fragment reaction in the presence of 200 uM of compound was determined
[25] = Effect of methanol on inhibition of the fragment reaction in the presence of 200 uM of compound was determined
[26] = Effect of 2-propanol on inhibition of the fragment reaction in the presence of 200 uM of compound was determined
[27] = Ability to inhibit the bacterial growth of Escherichia coli (MRE600) by 50% was determined Activity represent the ratio of ED50 of sparsomycin to the ED50 of the compound; type: functional; in short: as §7

| Structure (SMILES) | Ratio [1] | pEC50 (Escherichia coli [2]) | pEC50 (Escherichia coli [3]) | pEC50 (Escherichia coli [4]) | pIC50 (L1210) | pEC50 [5] | pEC50 (Saccharomyces cerevisiae [6]) | pEC50 (Saccharomyces cerevisiae [7]) | also measured |
| --- | --- | --- | --- | --- | --- | --- | --- | --- | --- |
| CSC[S+]([O-])CC(CO)NC(=O)/C=C\c1cnc(O)nc1O (stereo not drawn) | 0.47 |  |  |  |  |  |  |  |  |
| Cc1nc(O)nc(O)c1/C=C/C(=O)N[C@@H](CO)C[S@@+]([O-])CCl | 0.55 | 6.19 | 3.35 | 5.12 | 6.54 | 2.30 | 4.77 | 3.66 |  |
| CSC[S@+]([O-])C[C@@H](CO)NC(=O)/C=C/c1c(C)nc(O)nc1O | 0.32 | 4.40 | 2.70 | 3.00 | 3.52 |  | 3.19 | 2.70 |  |
| Cc1nc(O)nc(O)c1/C=C/C(=O)NC(CO)C[S+]([O-])CSCc1ccccc1 (stereo not drawn) | 1 | 6.89 | 6.22 | 5.12 | 6.96 | 4.22 | 5.59 | 6.22 | Inhibition [8]: 20%; Inhibition [9]: 54%; Inhibition [10]: 29%; Inhibition [11]: 25% |
| CSC[S@+]([O-])C[C@H](CO)NC(=O)/C=C/c1c(C)[nH]c(=O)[nH]c1=O | 1 | 7.00 | 5.07 | 5.49 | 6.40 | 3.05 | 5.55 | 5.28 | Inhibition [12]: 64%; Inhibition [13]: 76%; Inhibition [14]: 86%; Inhibition [15]: 91%; Inhibition [16]: 92%; Inhibition [17]: 57%; Inhibition [18]: 64% |
| CCC[S+]([O-])CC(CO)NC(=O)/C=C/c1c(C)nc(O)nc1O (stereo not drawn) | 0.3 | 6.64 | 3.85 | 5.35 | 6.12 | 3.00 | 5.21 | 4.38 |  |
| CSCSC[C@@H](CO)NC(=O)/C=C/c1c(C)nc(O)nc1O | 0.01 | 3.00 | 2.70 | 3.00 | 3.52 |  | 3.26 | 2.70 |  |
| CCCCCCCCCC[S+]([O-])CC(CO)NC(=O)/C=C/c1c(C)nc(O)nc1O (stereo not drawn) | 3.6 | 7.10 | 5.74 | 2.30 | 6.85 | 4.52 | 3.15 | 6.70 | inhibition [19]: 15%; inhibition [20]: 12%; inhibition [21]: 35%; inhibition [22]: 44% |
| CSC[S@@+]([O-])C[C@@H](CO)NC(=O)/C=C/c1c(C)[nH]c(=O)[nH]c1=O (racemic) | 0.01 | 4.00 | 2.70 | 3.00 | 3.52 |  | 3.00 | 2.70 |  |
| Cc1nc(O)nc(O)c1/C=C/C(=O)N[C@@H](CO)C[S@+]([O-])CCl | 0.01 | 2.30 | 2.70 | 2.30 | 4.52 | 2.30 | 2.30 | 2.60 |  |
| CSC[S+]([O-])CC(CO)NC(=O)/C=C/c1cnc(O)nc1O (stereo not drawn) | 0.27 | 4.30 | 3.22 | 4.52 | 4.90 |  | 4.30 | 3.00 |  |
| CSCSC[C@H](CO)NC(=O)/C=C/c1c(C)nc(O)nc1O |  | 5.15 | 2.70 | 3.26 | 4.89 |  | 3.82 | 2.70 | Ratio [23]: 1.8 |
| CSC[S@@+]([O-])C[C@H](CO)NC(=O)/C=C/c1c(C)[nH]c(=O)[nH]c1=O | 0.92 | 4.89 | 2.70 | 3.15 | 5.24 |  | 4.19 | 2.70 |  |
| CCCCCCCCSC[S+]([O-])CC(CO)NC(=O)/C=C/c1c(C)nc(O)nc1O (stereo not drawn) | 2.5 | 6.60 | 5.80 | 4.22 | 7.00 |  | 3.52 | 5.89 | Inhibition [24]: 30%; Inhibition [25]: 42%; Inhibition [26]: 6% |
| Cc1nc(O)nc(O)c1/C=C/C(=O)NC(CO)CSC[S+](C)[O-] (stereo not drawn) |  | 3.80 | 2.70 | 3.12 | 3.74 |  | 3.46 | 2.70 | Ratio [27]: 0.4 |
